Test results: PMC4377730 (Theranostics, 2015)

Assay: [18F]FDG-PET in patients
Format: in vivo, human
How it was run: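 Patients fasted 6 h, and blood glucose was checked just before injection to be below 150 mg/dL. They received 300-500 MBq [18F]FDG, with PET/CT started 90 min p.i. at 2 min per bed position. A low-dose CT (120 […], 20 mAs) in shallow inspiration provided attenuation correction. Emission data were corrected for randoms, dead time, scatter and attenuation. Read-outs were SUVmean/SUVmax.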

[1] = NSCLC lesion, patient with T-cell lymphoma and NSCLC
[2] = bone marrow (BM), patient with multiple myeloma
[3] = hottest lesion in the 5th rib left, patient with multiple myeloma
[4] = lymphoma lesion, patient with T-cell lymphoma and NSCLC
[5] = nodal lesions, patient with chronic lymphocytic leukemia and suspected transformation into aggressive B-cell lymphoma

Structure (SMILES): O=C[C@H]([18F])[C@@H](O)[C@H](O)[C@H](O)CO [[^18F]FDG, 2-[^18F]Fluoro-2-desoxyglucose]
- SUVmax [1]: 38.57
- SUVmean [1]: 26.36
- SUVmax [2]: 6.24
- SUVmean [2]: 3.77
- SUVmax [3]: 8.06
- SUVmean [3]: 5.23
- SUVmax [4]: 50.91
- SUVmean [4]: 29.82
- SUVmax [5]: 5.94
- SUVmean [5]: 3.66
